Experimental data from paper PMC3868989 (Pharmaceutical research, 2012).
≈ marks a conversion by molar mass, not a printed value.

Legend:
[1] = system: prostate cancer cells PC3; test: MTT cell growth assay, PC3; type: cell-based; conditions: 72 h treatment
Method in brief: (§1)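 Cells grown at 37°C under humidified 5% CO2. BxPC-3 and MDA-MB-231 were in DMEM with 10% FBS, and PC3 was in RPMI with 10% FBS. Lines were STR-authenticated. Cells were seeded in 96-well plates and dosed 24 h after seeding. After 72 h, MTT 0.5 mg/ml was added for 2 h at 37°C. Medium was replaced with DMSO for 30 min at room temperature before reading absorbance. Eight replicate wells per treatment; each experiment run at least three times.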

[2] = Phase solubility analysis; type: physicochemical; conditions: in presence of β-cyclodextrin 0-20 mM, water, 30 ± 2°C, 72 h
[3] = system: breast cancer cells MDA-MB-231; test: MTT cell growth assay, MDA-MB-231; type: cell-based; conditions: MDA-MB-231 cells, 72 h treatment
Method in brief: as §1

[4] = Pharmacokinetics and tissue distribution; type: in vivo; conditions: mice, single i.v. dose CDF 5.0 mg/mice, at 2 h
Method in brief: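 Female ICR-SCID mice, 8–10 weeks old, were starved overnight. Each received a single i.v. dose: test compound 5.0 mg/mouse, or its β-cyclodextrin 1:2 complex at 12.5 mg/mouse (5.0 mg equivalent). Vehicle was 1:1 ethanol/polysorbate 80 diluted tenfold with 5% glucose. About 200 μL blood was taken by cardiac puncture for serum. Pancreas was PBS-washed, blotted and weighed. Samples were stored at −80°C and quantified by validated LC-MS/MS.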

[5] = Water solubility study of CDF and CDF-β-cyclodextrin complexes; type: physicochemical; conditions: distilled water, ambient temperature, shaken 2 h, UV 365 nm
Method in brief: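 The complex was made by kneading the components at 2:1 molar ratio in alcohol/water for 1 h. It was dried at 45°C for 24 h, powdered and sieved (#80). Excess test compound or complex was dispersed in 25 ml distilled water and shaken 2 h at ambient temperature to equilibrium. Solutions were passed through a 0.22-μm filter and diluted with methanol. Absorbance was read at 365 nm.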

[6] = pancreas of mice; cited from earlier work
[7] = system: pancreatic cancer cells BxPC-3; test: MTT cell growth assay, BxPC-3; type: cell-based; conditions: BxPC-3 cells, 72 h treatment
Method in brief: as §1

IC50 [1]: 260 nM | phase solubility diagram type [2]: AN type | IC50 [3]: 325 nM | concentration in pancreas [4]: ~ 300 ng/g | concentration in serum [4]: ~ 6 ng/ml | water solubility [5]: 14 µg/mL (≈ 28.4 µM) | IC50 [7]: 350 nM
SMILES: COc1cc(/C=C/C(=O)C(=Cc2ccc(F)c(F)c2)C(=O)/C=C/c2ccc(O)c(OC)c2)ccc1O [CDF, 3,4-difluorobenzo curcumin]
levels in pancreas relative to curcumin [6]: 10 times
